PP5 inh = inhibitors of human protein phosphatase 5 (PP5) | P53041 | purified PP5c, OMFP substrate fluorescence | inhibition, % at 6.7 µM | 320,000 tested, 0.18% active | AID 1987;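 active = inhibition above the campaign's mean inhibition across all tested compounds plus 3 SD, cut at about 9.5% in these data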;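 also: 0% = DMSO only and 100% = 100 µM cantharidin control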
UCH37 DUB inh = inhibitors of human deubiquitinating enzyme UCH37. 330,000 tested, 0.33% active. purified proteasome/UCH37, Ub-AMC cleavage fluorescence. AID 588478. inhibition, % (test concentration not listed);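 active = mean inhibition over replicate wells above about 20%, limit read from the data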;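 also: 0% = compound-free wells with enzyme and 100% = wells lacking proteasome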
Target sequence (Q9Y5K5 whole entry, looked up): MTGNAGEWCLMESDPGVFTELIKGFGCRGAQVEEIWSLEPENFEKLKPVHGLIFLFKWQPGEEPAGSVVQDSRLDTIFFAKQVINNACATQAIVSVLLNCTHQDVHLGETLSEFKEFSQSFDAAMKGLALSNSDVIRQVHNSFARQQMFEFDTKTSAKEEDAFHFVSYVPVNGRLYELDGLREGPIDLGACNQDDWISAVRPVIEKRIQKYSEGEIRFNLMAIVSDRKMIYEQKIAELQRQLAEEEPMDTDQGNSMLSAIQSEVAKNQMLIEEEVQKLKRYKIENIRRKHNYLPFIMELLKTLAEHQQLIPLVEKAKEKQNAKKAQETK
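assay system = human UCH37 enzyme supplied as purified proteasome complex | amount = proteasome at 0.15 nM in the dispensed enzyme solution | schedule = 30 min compound-proteasome preincubation then 25 min substrate reaction, room temperature | measured by = fluorescence, ex 355 nm, em 460 nm | benchmarks = no-proteasome wells (full inhibition) and compound-free wells (no inhibition)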
UBC13 inh = human UBC13 polyubiquitination inhibition; inhibition, % at 20 µM; P61088; UBC13 polyubiquitin chain formation, TR-FRET; 330,000 tested, 0.47% active; in the data active = inhibition above about 45%, passing the limit was not always enough
Target sequence (P61088 whole entry, looked up): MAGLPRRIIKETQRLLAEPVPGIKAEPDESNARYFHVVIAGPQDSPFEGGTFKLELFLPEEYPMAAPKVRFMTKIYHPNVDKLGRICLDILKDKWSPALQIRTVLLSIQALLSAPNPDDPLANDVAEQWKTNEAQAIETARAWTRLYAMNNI
Fh CTSL1 inh = blocks F. hepatica cathepsin L1 in PFM18AAP counter-screen. recombinant F. hepatica cathepsin L1, Z-Leu-Arg-MCA fluorescence. inhibition, % at 5.96 µM. 300,000 tested, 0.49% active. AID 1906;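 active = inhibition above the mean of all tested compounds plus 3 SD, set per screening campaign, cut at about 17% in these data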;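 also: 0% = plate median of test compound wells and 100% = 1 µM Z-Phe-Ala-diazomethylketone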
PREPL inhibitor = inhibitors of human prolyl oligopeptidase-like enzyme PREPL; inhibition, % at 5.96 µM; 320,000 tested, 0.68% active; recombinant PREPL, fluorescence polarization activity-based probe; in the data active = inhibition above about 43%;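 also: 0% = enzyme with DMSO and 100% = wells lacking enzyme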
PP1 inh = PP1-alpha (human) inhibition in PP5 counter-screen; P62136; 320,000 tested, 0.9% active; inhibition, % at 6.7 µM; purified PP1alpha, OMFP fluorescence;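 active = inhibition above the mean inhibition of all tested compounds plus 3 SD, computed separately for each screening campaign, cut at about 15% in these data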
The depositor's hits bear a star; . = not tested or not shown. The list is not random: actives were taken first. Their share in the collection is about 2.3%.

SMILES | PP5 inh | UCH37 DUB inh | UBC13 inh | Fh CTSL1 inh | PREPL inhibitor | PP1 inh
Cc1cccc(C)c1NC(=O)COC(=O)c1c2c(nc3ccccc13)/C(=C\c1ccc3c(c1)OCO3)CCC2 | 0 | -319 | . | 2 | 71* | -3
O=C(CNC(=O)C1CCCCC1)OCc1cc(=O)oc2ccc3ccccc3c12 | 2 | -439 | 19 | 29* | 5 | 2
CN(C)CCCN(C(=O)c1ccc(Cl)s1)c1nc2cc3c(cc2s1)OCO3 | -1 | . | 13 | -2 | -42 | 9
COC(CN(C(=O)CCl)C(C(=O)NC1CCCCC1)c1ccc(Cl)cc1)OC (stereo not given) | 1 | 1 | 10 | 82* | -3 | 1
CCN1CCN(Cc2ccc(NC(=O)c3cc(NC(=O)N4CCNC4=O)cc(OC)c3)cc2C(F)(F)F)CC1 | 3 | 0 | 16 | -2 | -20 | -1
Cc1[nH]c2ccccc2c1SCC(=O)NC1CCCCC1 | 0 | 2 | 11 | 23* | 11 | -4
Cc1nn(C(=O)CCC(=O)NCc2ccccc2Cl)c2ccccc12 | -2 | 2 | -2 | 20* | 1 | -2
NC(=O)c1cc2cc(Br)ccc2oc1=NNC(=O)c1cccc(F)c1 | . | 2 | . | . | . | .
O=C1c2ccccc2C(O)(c2ccccc2)N1c1ccncc1 (stereo not given) | -1 | 5 | 3 | -1 | -13 | 16*
CC(=NNC(=S)NCc1ccccc1)c1ccccc1F | . | 1 | . | . | . | .
O=C(O)CS(=O)(=O)c1ccc(Oc2ccc(S(=O)(=O)CC(=O)O)cc2)cc1 | 3 | -1 | -14 | -2 | 1 | -1
S=C(NCCNCc1ccccc1)NC1CCCCC1 | 1 | . | -9 | 19* | 10 | 0
CN1CCN(C(=NS(=O)(=O)c2ccc(F)cc2)c2ccccc2)CC1 | . | 2 | . | . | . | .
COc1ccc(CCNC(=O)CCCCCN2C(=O)c3ccccc3C2=O)cc1 | 1 | 2 | 29 | 0 | -4 | 1
CC(/C=C/C=C/c1ccccc1)=NNC(=O)c1cccnc1 | . | 24* | . | . | . | .
Cc1[nH]n(-c2ccc(Cl)cc2)c(=O)c1C=Nc1nnc(-c2ccccc2)s1 | . | 7 | . | . | . | .
COc1cc2c(cc1OC)C(C)N(C(=O)c1cc3c(=O)oc4ccc(C)cc4c3s1)CC2 (stereo not given) | -1 | . | 47* | -1 | -1 | -4
COc1cc2c3nnc(-c4ccc(F)cc4)c-3cn(Cc3cccc(F)c3)c2cc1OC | 3 | -5 | 20 | 63* | -7 | 15
CCc1ccc2[nH]c(=O)c(C3C(C#N)=C(N)Oc4c3ccc3cccnc43)cc2c1 (stereo not given) | 1 | -33 | 19 | 6 | -11 | 23*
Cc1cc(C)nc(NN=Cc2sccc2C)n1 | . | 7 | . | . | . | .
COc1cc2c3nnc(-c4ccc(F)cc4)c-3cn(Cc3cccc(C)c3)c2cc1OC | 3 | -71 | 79* | 3 | -42 | 10
CCOC(=O)C1CCCN(c2ccc(NC(=O)c3snc4c(=O)[nH]c(C)nc34)cc2)C1 (stereo not given) | 0 | 12 | -37 | 0 | 11 | -5
Cc1ccc(NC(=O)CSc2nnc(C3CC3)n2CC2CCCO2)cc1C (stereo not given) | -1 | 4 | -2 | 0 | 1 | 2
Cc1ccc(OCc2nnc(SCC(=O)CC(=O)Nc3ccccc3)o2)cc1 | -2 | 5 | 2 | 25* | 1 | 11
CC(=NNC(=O)c1ccoc1C)c1ccccc1O | . | 0 | . | . | . | .
SMILES | PP5 inh | UCH37 DUB inh | UBC13 inh | Fh CTSL1 inh | PREPL inhibitor | PP1 inh
CCCCn1c(NC(=O)CC)c(C#N)c2nc3ccccc3nc21 | 2 | -162 | 15 | 1 | -2 | -2
Cc1ccc(-n2c(C)cc(C3N=C(N)Nc4nc5ccccc5n43)c2C)c(C)c1 (stereo not given) | 1 | 3 | 9 | 0 | -41 | 12
N=C1S/C(=C\c2cccc3ccccc23)C(=O)N1c1ccc(F)cc1 | 1 | 7 | -24 | 6 | 2 | 17*
COc1ccc(-c2csc(/C(C#N)=C\c3ccc(O)c([N+](=O)[O-])c3)n2)cc1OC | 4 | 21* | -115 | 1 | 11 | -4
O=C(Nc1ccc2cn[nH]c2c1)c1c(Cl)cccc1Cl | 3 | 2 | 5 | -3 | 1 | 1
COc1ccc(C2/C(=C(/O)c3ccc4c(c3)CC(C)O4)C(=O)C(=O)N2CCN2CCOCC2)cc1 (stereo not given) | 1 | 4 | -14 | -1 | -2 | -2
CC(=O)Nc1ccc(OCC(O)Cn2c3ccccc3c3ccccc32)cc1 (stereo not given) | 2 | 3 | 6 | 0 | 16 | -3

Bioassay records deposited in PubChem BioAssay by several laboratories.
